Measured values collected from several papers.
Compare with care: the assays were run in different laboratories.
GLP1R: Glucagon-like peptide 1 receptor (GLP1R, Homo sapiens, UniProt P43220)
MDM4: Protein Mdm4 (MDM4, Homo sapiens, UniProt O15151)
DRD3: D(3) dopamine receptor (DRD3, Homo sapiens, UniProt P35462)

Nc1c(S(=O)(=O)O)cc(Nc2ccc(Nc3nc(Cl)nc(Nc4cccc(S(=O)(=O)O)c4)n3)c(S(=O)(=O)O)c2)c2c1C(=O)c1ccccc1C2=O  IC50 (Pantothenate kinase 3 (PANK3, Homo sapiens, UniProt Q9H999); enzyme activity; inhibitor; ATP luminescence): 1300 nM
CC[C@H](C)[C@H](NC(=O)[C@H](CO)NC(=O)[C@H](CC(=O)O)NC(=O)[C@H](CC(C)C)NC(=O)[C@@H](NC(=O)[C@H](CCCCN)NC(=O)[C@H](CC(N)=O)NC(=O)[C@@H](NC(=O)[C@H](CC(=O)O)NC(=O)[C@H](CO)NC(=O)[C@@H](NC(=O)[C@H](Cc1ccccc1)NC(=O)[C@H](CO)NC(=O)CNC(=O)[C@H](CC(=O)O)NC(=O)[C@@H](NC(=O)[C@@H](N)Cc1c[nH]cn1)C(C)C)[C@@H](C)O)C(C)C)C(C)C)C(=O)N[C@@H](C)C(=O)N[C@@H](C)C(=O)N[C@@H](CCCCN)C(=O)N[C@@H](CCC(=O)O)C(=O)N[C@@H](Cc1ccc(O)cc1)C(=O)N[C@@H](CC(C)C)C(=O)N[C@@H](CCC(N)=O)C(=O)N[C@@H](Cc1c[nH]c2ccccc12)C(=O)N[C@H](C(=O)N[C@@H](CCSC)C(=O)N[C@@H](CC(N)=O)C(=O)N[C@@H](CO)C(=O)N[C@@H](CCCCN)C(=O)N[C@@H](C)C(=O)N[C@@H](CO)C(=O)NCC(=O)O)C(C)C  EC50 (GLP1R; reporter gene; agonist; luciferase): 3.64 nM
C[C@H](N)Cn1ncc2ccc3c(c21)CCCO3  EC50 (5-hydroxytryptamine receptor 2C (Rattus norvegicus, UniProt P08909); calcium signal; agonist): 15.7 nM
CC(C)[C@@H]1NC(=O)[C@H](CO)NC(=O)[C@H](CO)NC(=O)[C@H](CO)N(C)C(=O)[C@H](CC(=O)O)NC(=O)[C@H](CO)NC(=O)[C@H](Cc2ccccc2)NC(=O)CSC[C@@H](C(=O)NCC(N)=O)NC(=O)[C@H](CC(N)=O)NC(=O)[C@H](CCCNC(=N)N)NC(=O)[C@H](Cc2ccc(-c3ccccc3)cc2)NC(=O)[C@H](Cc2ccc(-c3ccccc3)cc2)NC(=O)[C@H](CC(N)=O)NC(=O)[C@@H]2CCCN2C1=O  Ki (MDM4; ligand displacement; TR-FRET): 740 nM
CSCC[C@H](NC(=O)[C@H](CCC(=O)O)NC(=O)[C@@H]1CCCN1C(=O)[C@@H](NC(=O)[C@@H]1CCCN1)[C@@H](C)O)C(=O)N[C@@H](CCCNC(=N)N)C(=O)N[C@@H](CCC(=O)O)C(=O)N[C@@H](CCCCN)C(=O)N[C@@H](CC(C)C)C(=O)N[C@H]1CSSC[C@@H]2NC(=O)[C@@H](NC(=O)[C@H](CC(C)C)NC(=O)[C@@H](NC(=O)[C@H](CCC(N)=O)NC(=O)[C@H](CC(C)C)NC(=O)[C@H](CC(=O)O)NC(=O)[C@@H]3CCC(=O)N3)[C@@H](C)O)CSSC[C@H](NC(=O)CNC(=O)[C@H](CC(=O)O)NC(=O)[C@H]([C@@H](C)O)NC2=O)C(=O)N[C@@H](CO)C(=O)N[C@@H](CCSC)C(=O)N[C@@H]([C@@H](C)O)C(=O)N[C@@H](CC(=O)O)C(=O)N[C@@H](CC(C)C)C(=O)N[C@@H](CO)C(=O)N[C@@H](C)C(=O)N[C@@H](CC(C)C)C(=O)N[C@H](C(=O)O)CSSC[C@@H](C(=O)NCC(=O)NCC(=O)N2CCC[C@H]2C(=O)N[C@@H](CCCNC(=N)N)C(=O)N[C@@H](Cc2c[nH]c3ccccc23)C(=O)N[C@@H](CO)C(=O)N[C@H](C(=O)N[C@@H](CCC(=O)O)C(=O)N[C@@H](C)C(=O)O)[C@@H](C)O)NC(=O)[C@H](C(C)C)NC(=O)[C@H](CCCNC(=N)N)NC(=O)[C@H](C(C)C)NC(=O)[C@H](CC(C)C)NC(=O)[C@H](C)NC(=O)[C@H](CCCNC(=N)N)NC(=O)[C@H](C(C)C)NC(=O)[C@H](Cc2ccccc2)NC(=O)[C@H](Cc2c[nH]cn2)NC(=O)[C@H](Cc2c[nH]cn2)NC(=O)CNC1=O  Ki (Relaxin receptor 2 (RXFP2, Homo sapiens, UniProt Q8WXD0); ligand displacement in cells): 0.708 nM
CCCC[C@@H](NC(=O)[C@@H](N)Cc1ccc(O)cc1)C(=O)NCC(=O)N[C@@H](Cc1ccc(F)cc1)C(=O)N(C)CCC[C@@]1(c2ccc(F)cc2)OCc2cc(C#N)ccc21  Ki (DRD3; ligand displacement; radioligand): 4300 nM
CCN(CC)c1ccc(/C=N/NC(=O)c2ccc(O)cc2)cc1  IC50 (Protein smoothened (SMO, Homo sapiens, UniProt Q99835); ligand displacement): 100 nM
CC[C@H](C)[C@H](NC(=O)[C@H](CC(C)C)NC(=O)[C@H](Cc1c[nH]c2ccccc12)NC(=O)[C@H](CC(=O)O)NC(=O)[C@@H](NC(=O)[C@H](Cc1ccccc1)NC(=O)[C@H](CCC(=O)O)NC(=O)[C@H](CCCCN)NC(=O)[C@H](C)NC(=O)[C@H](C)NC(=O)[C@H](CCCCN)NC(=O)[C@H](CCC(=O)O)NC(=O)[C@H](CC(=O)O)NC(=O)[C@H](CC(C)C)NC(=O)[C@H](Cc1c[nH]cn1)NC(=O)[C@H](CCC(N)=O)NC(=O)[C@@H](NC(=O)[C@@H](NC(=O)[C@H](CC(=O)O)NC(=O)[C@H](CO)NC(=O)[C@@H](NC(=O)[C@H](Cc1ccccc1)NC(=O)[C@@H](NC(=O)CNC(=O)[C@H](CCC(=O)O)NC(=O)[C@H](C)NC(=O)[C@@H](N)Cc1c[nH]cn1)[C@@H](C)O)[C@@H](C)O)C(C)C)[C@@H](C)O)[C@@H](C)CC)C(=O)N[C@@H](CC(N)=O)C(=O)NCC(=O)NCC(=O)N1CCC[C@H]1C(=O)O  EC50 (GLP1R; reporter gene; agonist; luciferase): 0.449 nM
CC(C)[C@@H]1NC(=O)[C@H](CO)NC(=O)[C@H](CO)NC(=O)[C@H](CO)N(C)C(=O)[C@H](CC(=O)O)NC(=O)[C@H](CO)NC(=O)[C@H](Cc2ccccc2)NC(=O)CSC[C@@H](C(=O)NCC(N)=O)NC(=O)[C@H](CC(N)=O)NC(=O)[C@H](CCCNC(=N)N)NC(=O)[C@H](C)NC(=O)[C@H](Cc2ccc(-c3ccccc3)cc2)NC(=O)[C@H](CC(N)=O)NC(=O)[C@@H]2CCCN2C1=O  Ki (MDM4; ligand displacement; TR-FRET): > 8880 nM
CCCCNNC(=O)c1ccc(Br)cc1  IC50 (Histone deacetylase 5 (HDAC5, Homo sapiens, UniProt Q9UQL6); enzyme activity; inhibitor; fluorescence): > 100000 nM
CN(C)CCCN1c2ccccc2Sc2ccccc21  IC50 (DRD3; ligand displacement; radioligand): 75 nM
c1cc[c]([Sn]([c]2ccccc2)[c]2ccccc2)cc1  EC50 (Peroxisome proliferator-activated receptor gamma (PPARG, Homo sapiens, UniProt P37231); reporter gene; agonist; luciferase): 20 nM
CSc1nc(N[C@H](C(C)C)C2CC2)c2ncn([C@H]3[C@H](O)[C@H](O)[C@]4(CO)C[C@H]34)c2n1  Ki (DRD3; ligand displacement; radioligand): 2230 nM
CC(C)C[C@H](NC(=O)[C@H](Cc1ccc(O)cc1)NC(=O)[C@H](CO)NC(=O)[C@H](CO)NC(=O)[C@@H](NC(=O)[C@H](CC(=O)O)NC(=O)[C@H](CO)NC(=O)[C@@H](NC(=O)[C@H](Cc1ccc(O)cc1)NC(=O)[C@@H](NC(=O)CNC(=O)[C@H](CC(=O)O)NC(=O)[C@H](C)NC(=O)[C@@H](N)Cc1c[nH]cn1)[C@@H](C)O)[C@@H](C)O)C(C)C)C(=O)N[C@@H](CCC(N)=O)C(=O)N[C@@H](CC(=O)O)C(=O)N[C@@H](CCC(N)=O)C(=O)N[C@@H](C)C(=O)N[C@@H](C)C(=O)N[C@@H](CCCCN)C(=O)N[C@@H](CCC(=O)O)C(=O)N[C@@H](Cc1ccccc1)C(=O)N[C@H](C(=O)N[C@@H](CO)C(=O)N[C@@H](Cc1c[nH]c2ccccc12)C(=O)N[C@@H](CC(C)C)C(=O)N[C@@H](CCCCN)C(=O)N[C@H](C(=O)NCC(=O)N[C@@H](CCCNC(=N)N)C(=O)NCC(=O)O)[C@@H](C)O)C(C)C  EC50 (GLP1R; reporter gene; agonist; luciferase): 0.436 nM
CO[C@H]1C[C@H](O[C@H]2[C@H](C)O[C@@H](O[C@@H]3/C(C)=C/C[C@@H]4C[C@@H](C[C@]5(C=C[C@H](C)[C@@H](C6CCCCC6)O5)O4)OC(=O)[C@@H]4C=C(C)[C@@H](O)[C@H]5OC/C(=C\C=C\[C@@H]3C)[C@]54O)C[C@@H]2OC)O[C@@H](C)[C@@H]1O  IC50 (Nuclear receptor subfamily 1 group I member 3 (Homo sapiens, UniProt Q14994); reporter gene; antagonist): 43200 nM
